IC50 and inhibition data for 16 compounds are collected here from ChEMBL document CHEMBL4002555, “Bioactive Pentacyclic Triterpenoids from the Leaves of Cleistocalyx operculatus” (J Nat Prod, 2016).

For data set [1], the system named is NCI-N87. Kind of data set: Cytotoxicity against human NCI-N87 cells after 72 hrs by MTT assay. Type of data set: functional, cell-based. The following applies: NCI-N87, 72 h. The procedure, abridged: (§1)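 MTT growth-inhibition assay in human HepG2 hepatocellular, NCI-N87 gastric and MCF-7 breast carcinoma lines, with a doxorubicin positive control. IC50 values are means ± SD from three individual experiments; >10.0 μM was taken as noncytotoxic.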

Data set [2] deals with MCF7. Kind of data set: Cytotoxicity against human MCF7 cells after 72 hrs by MTT assay. The note with it: MCF7, 72 h. Type of data set: functional, cell-based. The method in brief:
as §1

Data set [3] concerns HepG2. Kind of data set: Cytotoxicity against human HepG2 cells after 72 hrs by MTT assay. Type of data set: functional, cell-based. The following applies: HepG2, 72 h. The procedure, abridged:
as §1

Data set [4] relates to RAW264.7. Kind of data set: Anti-inflammatory activity in mouse RAW264.7 cells assessed as inhibition of LPS-induced TNF-alpha production at 2 uM pretreated for 1 hr followed by LPS stimulation measured after 24 hrs by ELISA relative to control. Type of data set: functional. The procedure, abridged: (§2)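 LPS-stimulated RAW 264.7 macrophages, with IL-6 and TNF-α production read separately. Test concentrations were 0.4, 2, 10 and 50 μM, and dexamethasone was the reference drug. Results are given as percent inhibition of cytokine production.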

In data set [5] the test system is RAW264.7. The data set can be described thus: Anti-inflammatory activity in mouse RAW264.7 cells assessed as inhibition of LPS-induced TNF-alpha production at 50 uM pretreated for 1 hr followed by LPS stimulation measured after 24 hrs by ELISA relative to control. Type of data set: functional. The procedure, abridged:
as §2

Data set [6] deals with RAW264.7. Kind of data set: Anti-inflammatory activity in mouse RAW264.7 cells assessed as inhibition of LPS-induced IL-6 production at 50 uM pretreated for 1 hr followed by LPS stimulation measured after 24 hrs by ELISA relative to control. Type of data set: functional. The method in brief:
as §2
(In general: An ELISA detects its analyte on a solid surface through an enzyme-linked reagent.)

Data set [7] relates to RAW264.7. The data set can be described thus: Anti-inflammatory activity in mouse RAW264.7 cells assessed as inhibition of LPS-induced IL-6 production at 0.4 uM pretreated for 1 hr followed by LPS stimulation measured after 24 hrs by ELISA relative to control. Type of data set: functional. The procedure, abridged: as §2
The test system of data set [8] is RAW264.7. Kind of data set: Anti-inflammatory activity in mouse RAW264.7 cells assessed as inhibition of LPS-induced TNF-alpha production at 10 uM pretreated for 1 hr followed by LPS stimulation measured after 24 hrs by ELISA relative to control. Type of data set: functional. The procedure, abridged:
as §2

For data set [9], the system named is RAW264.7. The data set can be described thus: Anti-inflammatory activity in mouse RAW264.7 cells assessed as inhibition of LPS-induced IL-6 production at 2 uM pretreated for 1 hr followed by LPS stimulation measured after 24 hrs by ELISA relative to control. Type of data set: functional. The procedure, abridged:
as §2

The subject of data set [10] is RAW264.7. The data set can be described thus: Anti-inflammatory activity in mouse RAW264.7 cells assessed as inhibition of LPS-induced IL-6 production at 10 uM pretreated for 1 hr followed by LPS stimulation measured after 24 hrs by ELISA relative to control. Type of data set: functional. The procedure, abridged:
as §2

Data set [11] relates to RAW264.7. Kind of data set: Anti-inflammatory activity in mouse RAW264.7 cells assessed as inhibition of LPS-induced TNF-alpha production at 0.4 uM pretreated for 1 hr followed by LPS stimulation measured after 24 hrs by ELISA relative to control. Type of data set: functional. The procedure, abridged:
as §2

A short description of data set [12]: Cytotoxicity against mouse RAW264.7 cells assessed as growth inhibition at 10 uM after 72 hrs by MTT assay relative to control. Type of data set: cell-based. The note with it: read-out: GI.

With `COC(=O)[C@]12CCC(C)(C)CC1=C1CC[C@@H]3[C@@]4(C)CC[C@H](O)C(C)(C)[C@@H]4CC[C@@]3(C)[C@]1(C(=O)O)CC2`, the IC50 (in general, the concentration needed to halve the response being measured) in data set [1] was 5.1 µM; in data set [2] it was above 10 µM; in data set [3] it was 5 µM.
With `C[C@H]1[C@@H]2[C@H]3CC[C@@H]4[C@@]5(C)CC[C@H](O)C(C)(C)[C@@H]5CC[C@@]4(C)[C@]3(C)CC[C@@]23C[C@@H](O)[C@]1(C)OC3=O`, the inhibition at 2 µM in data set [4] and in [9] was below 50% each time. Besides, the inhibition at 50 µM in [5] and in data set [6] was below 50% each time. The figures for the IC50 in data set [1], in data set [2] and in data set [3] were 7.3 µM, above 10 µM and above 10 µM, respectively. Further, the inhibition at 0.4 µM in [7] and in data set [11] was below 50% each time. Further, the inhibition at 10 µM in data set [8] and in data set [10] was below 50% throughout. The inhibition at 72 h, 10 µM in [12] is below 5%.
For the compound `C[C@H]1[C@H](C)CC[C@]2(C(=O)O)CC[C@]3(C)C(=C[C@@H](O)[C@@H]4[C@@]5(C)C[C@@H](O)[C@H](O)[C@@](C)(CO)[C@@H]5CC[C@]43C)[C@H]12`, the inhibition at 2 µM in data set [4] and in data set [9] was below 50% each time. Also, the inhibition at 50 µM in data set [5] and in data set [6] was below 50% throughout. Further, the IC50 in data set [1], in [2] and in data set [3] was above 10 µM throughout. The inhibition at 0.4 µM in data set [7] and in data set [11] was below 50% in each case. For the same compound, the inhibition at 10 µM in data set [8] and in data set [10] was below 50% in each case. Also, the inhibition at 72 h, 10 µM in [12] is below 5%.
As for `CC1=CC[C@]2(C(=O)O)CC[C@]3(C=O)[C@H](CC[C@@H]4[C@@]5(C)CC[C@H](O)C(C)(C)[C@@H]5CC[C@]43C)[C@H]2[C@@H]1C`, the inhibition at 2 µM in data set [4] was determined as 14.1%; in data set [9], 19.2%. Also, the half-maximal inhibitory concentration (IC50) in [1], in [2] and in data set [3] was above 10 µM each time. Further, the results for the inhibition at 0.4 µM in data set [7] and in [11] were 23.6% and 14.8%, respectively. Besides, the inhibition at 10 µM in [8] was 35.9%; in data set [10], 53.8%. Also, in [12], the inhibition at 72 h, 10 µM was below 5%.
`C=C1CC[C@]2(C(=O)O)CC[C@]3(C)C(=CC[C@@H]4[C@@]5(C)C[C@@H](O)[C@H](O)C(C)(C)[C@@H]5CC[C@]43C)[C@@H]2[C@H]1C`: the inhibition at 2 µM in data set [4] and in data set [9] was below 50% in each case. In addition, the inhibition at 50 µM in data set [5] and in [6] was below 50% in each case. Further, the concentration for half-maximal inhibition (IC50) in data set [1], in data set [2] and in [3] was above 10 µM throughout. Further, the inhibition at 0.4 µM in data set [7] and in data set [11] was below 50% throughout. For the same compound, the inhibition at 10 µM in data set [8] and in data set [10] was below 50% each time. The inhibition at 72 h, 10 µM in data set [12] is below 5%.
Regarding `COC(=O)[C@@]12CC[C@]3(C(=O)O)[C@H](CC[C@@H]4[C@@]5(C)CC[C@H](O)C(C)(C)[C@@H]5CC[C@]43C)[C@@H]1[C@@H](C)C(C)=C[C@H]2O`, the inhibition at 2 µM in data set [4] and in data set [9] was below 50% throughout. Besides, the inhibition at 50 µM in data set [5] and in [6] was below 50% throughout. The concentration for half-maximal inhibition (IC50) in data set [1], in [2] and in [3] was above 10 µM throughout. Besides, the inhibition at 0.4 µM in [7] and in [11] was below 50% throughout. Besides, the inhibition at 10 µM in data set [8] and in [10] was below 50% each time. Also, the inhibition at 72 h, 10 µM in data set [12] is below 5%.
As for `C=C1CC[C@]2(C(=O)O)CC[C@]3(C)C(=C[C@@H](O)[C@@H]4[C@@]5(C)C[C@@H](O)[C@H](O)[C@@](C)(CO)[C@@H]5CC[C@]43C)[C@@H]2[C@H]1C`, the inhibition at 2 µM in data set [4] and in [9] was below 50% in each case. In addition, the inhibition at 50 µM in [5] and in [6] was below 50% throughout. In addition, the 50% inhibitory concentration (IC50) in data set [1], in data set [2] and in data set [3] was above 10 µM in each case. The inhibition at 0.4 µM in data set [7] and in [11] was below 50% in each case. Besides, the inhibition at 10 µM in [8] and in [10] was below 50% each time. For the same compound, the inhibition at 72 h, 10 µM in data set [12] is below 5%.
For the compound `CC1=CC[C@]2(C(=O)O)CC[C@]3(C)[C@H](CC[C@@H]4[C@@]5(C)CC[C@H](O)C(C)(C)[C@@H]5CC[C@]43C)[C@H]2[C@@H]1C`, the values for the IC50 in [1], in [2] and in data set [3] were 2.4 µM, 4.3 µM and 1.9 µM, respectively.
As for `C=C1CC[C@]2(C(=O)O)CC[C@]3(C)C(=CC[C@@H]4[C@@]5(C)C[C@@H](O)[C@H](O)[C@@](C)(CO)[C@@H]5CC[C@]43C)[C@@H]2[C@H]1C` [ACTINIDIC ACID], the inhibition at 2 µM in [4] and in data set [9] was below 50% in each case. The inhibition at 50 µM in [5] and in data set [6] was below 50% throughout. For the same compound, the IC50 in data set [1], in data set [2] and in data set [3] was above 10 µM throughout. For the same compound, the inhibition at 0.4 µM in data set [7] and in data set [11] was below 50% in each case. Moreover, the inhibition at 10 µM in data set [8] and in data set [10] was below 50% throughout. Further, in data set [12], the inhibition at 72 h, 10 µM was below 5%.
`CC1(C)CC[C@]2(C(=O)O)CC[C@]3(C)C(=CC[C@@H]4[C@@]5(C)C[C@@H](O)[C@H](O)[C@@](C)(CO)[C@@H]5CC[C@]43C)[C@@H]2C1` [ARJUNOLIC ACID]: the inhibition at 2 µM in data set [4] and in data set [9] was below 50% in each case. The inhibition at 50 µM in [5] and in [6] was below 50% throughout. The 50% inhibitory concentration (IC50) in data set [1], in data set [2] and in data set [3] was above 10 µM in each case. Also, the inhibition at 0.4 µM in data set [7] and in data set [11] was below 50% each time. Also, the inhibition at 10 µM in data set [8] and in [10] was below 50% in each case. In addition, in data set [12], the inhibition at 72 h, 10 µM is below 5%.
As to `C[C@H]1[C@H](C)CC[C@]2(C(=O)O)CC[C@]3(C)C(=CC[C@@H]4[C@@]5(C)C[C@@H](O)[C@H](O)[C@@](C)(CO)[C@@H]5CC[C@]43C)[C@H]12` [ASIATIC ACID], the inhibition at 2 µM in data set [4] and in [9] was below 50% in each case. Also, the inhibition at 50 µM in [5] and in data set [6] was below 50% each time. For the same compound, the half-maximal inhibitory concentration (IC50) in data set [1], in [2] and in data set [3] was above 10 µM in each case. The inhibition at 0.4 µM in data set [7] and in data set [11] was below 50% each time. For the same compound, the inhibition at 10 µM in [8] and in data set [10] was below 50% each time. In addition, the inhibition at 72 h, 10 µM in [12] was below 5%.
With `C[C@@H]1C[C@H]2[C@@H]3CCC4=CC(=O)C=C[C@]4(C)[C@@]3(F)[C@@H](O)C[C@]2(C)[C@@]1(O)C(=O)CO` [DEXAMETHASONE], the inhibition at 2 µM in data set [4] was determined as 71.8%; in data set [9], 75.9%. The inhibition at 50 µM came out at 86.1% in [5] and 84.9% in [6]. In addition, the inhibition at 10 µM in data set [8] was 79.2%; in data set [10], 80.4%.
In data set [1], `COc1cccc2c1C(=O)c1c(O)c3c(c(O)c1C2=O)C[C@@](O)(C(=O)CO)C[C@@H]3O[C@H]1C[C@H](N)[C@H](O)[C@H](C)O1` [DOXORUBICIN] had a concentration for half-maximal inhibition (IC50) of 1.6 µM.
For `C=C1[C@@H](O)[C@H](O)C[C@]2(C)[C@H]3CC=C4[C@@H]5[C@@H](C)[C@H](C)CC[C@]5(C(=O)O)CC[C@@]4(C)[C@]3(C)CC[C@@H]12` [ILEKUDINOL B], the concentration for half-maximal inhibition (IC50) was 9.1 µM in [1], above 10 µM in data set [2] and above 10 µM in [3].
For `CC1(C)CC[C@]2(C(=O)O)CC[C@]3(C)C(=CC[C@@H]4[C@@]5(C)CC[C@H](O)C(C)(C)[C@@H]5CC[C@]43C)[C@@H]2C1` [OLEANOLIC_ACID], the half-inhibitory concentration (IC50) in [1], in data set [2] and in [3] was above 10 µM throughout.
For the compound `C[C@H]1[C@H](C)CC[C@]2(C(=O)O)CC[C@]3(C)C(=CC[C@@H]4[C@@]5(C)CC[C@H](O)C(C)(C)[C@@H]5CC[C@]43C)[C@H]12` [URSOLIC ACID], the IC50 in data set [1] was 4.2 µM; in data set [2], 6.6 µM; in data set [3], above 10 µM.
